# Screening data as filed in PubChem BioAssay.
# Compounds with a hit are over-represented: about 1.7% of the library has one in this group of screens.
# Vif imaging = blocks HIV Vif function | HEK293T cells, Vif self-association by quenched fluorescence, imaging, 24 h | inhibition, % at 7.49 µM | 340,000 tested, 0.35% active | AID 602346; in the data active means inhibition above about 50%, passing the limit was not always enough; inconclusive means no clear call, values can overlap the other calls; inactive means below about 31%
# CaV13 FRET inh = Disruptors of the CACNA1D IQ motif to Ca2+-dependent inactivation inhibitor domain association, primary screening, Förster resonance energy transfer in intact living …; HEK cells, CFP/YFP FRET ICDI-IQ, plate reader, 10 min; percent FRET-ratio fall versus neutral wells; inhibition, % at 12.3 µM; 340,000 tested, 0.098% active;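 active means mean replicate inhibition of at least 30% and at least 1% of replicates passing that level; inconclusive means only one of the two criteria is met; inactive means neither criterion is met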;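 further: 0% = median of the neutral control wells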
# NTR1 ag = NTR1 (human) agonism | activation, % at 20 µM | 330,000 tested, 0.17% active | P30989 | NTR1-U2OS beta-arrestin-GFP spot imaging, agonist mode;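 active means activation at or above 40% of the spot to cytoplasm intensity ratio, with at least 20 cells analyzed; inconclusive means wells under 20 cells, flagged as cytotoxic or low count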;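 further: 0% = DMSO without peptide and 100% = 100 nM NTR1 peptide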
# SR-BI uptake up = activators of SR-BI mediated HDL lipid uptake; 320,000 tested, 0.096% active; activation, % at 12.5 µM; CHO ldlA[mSR-BI] cells, DiI-HDL uptake fluorescence, 3 h; 100 = double the neutral-control signal;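 active means mean replicate activation of at least 60% and every replicate at or above 60%; inconclusive means mean or all-replicate condition met, but not both; inactive means mean below 60% and not all replicates reaching 60%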;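 further: 0% = median plate neutral-control signal and 100% = twice that signal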
#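 System: CHO ldlA[mSR-BI] cells / Medium: HEPES-buffered (25 mM, pH 7.4) F12 plus 0.5% BSA / Probe or stimulus: labelled HDL, 10 µg/mL / Doses: single compound concentration, delivered by pin transfer / Schedule: 3 h, 37 °C / Measured by: DiI fluorescence, bottom read / Measure: cell-associated DiI fluorescence as measure of HDL uptake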
# SR-BI DiI inh = inhibitors of mouse SR-BI mediated HDL lipid uptake. 320,000 tested, 0.96% active. ldlA[mSR-BI] CHO cells, DiI-HDL uptake fluorescence, 3 h. AID 488896. Q61009. inhibition, % at 12.5 µM;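 active means mean replicate inhibition of at least 70% and a set share of replicates each scoring 70 or more; inconclusive means meets just one of the two criteria; inactive means fails both criteria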;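 further: 0% = median of neutral control wells and 100% = median of positive control wells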
# Target sequence (Q61009 whole entry, looked up): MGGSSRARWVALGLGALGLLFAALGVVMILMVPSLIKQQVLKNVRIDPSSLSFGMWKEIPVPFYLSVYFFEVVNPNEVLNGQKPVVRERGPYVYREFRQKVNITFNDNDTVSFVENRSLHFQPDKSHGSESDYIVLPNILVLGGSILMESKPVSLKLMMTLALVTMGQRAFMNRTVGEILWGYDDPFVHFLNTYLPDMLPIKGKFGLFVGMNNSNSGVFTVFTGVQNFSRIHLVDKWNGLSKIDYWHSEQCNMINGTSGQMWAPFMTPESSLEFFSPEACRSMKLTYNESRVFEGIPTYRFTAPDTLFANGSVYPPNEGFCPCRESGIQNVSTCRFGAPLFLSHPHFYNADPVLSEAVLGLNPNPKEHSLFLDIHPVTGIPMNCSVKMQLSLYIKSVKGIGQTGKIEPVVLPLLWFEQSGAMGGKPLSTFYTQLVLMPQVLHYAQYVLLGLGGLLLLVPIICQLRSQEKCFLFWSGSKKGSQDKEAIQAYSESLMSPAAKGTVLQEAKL
# V-ATPase pH = alters yeast V-ATPase proton transport | S. cerevisiae, pHLuorin cytosolic pH fluorescence | AID 504577 | response, % at 10 µM | 350,000 tested, 0.37% active; in the data active means response mostly above about 7.3%, no sharp cut-off; inactive means mostly below about 5.4%; further: actives read high
# An asterisk follows results filed as active; u = inconclusive; x = not tested or not shown; + = active, no number.
SMILES,Vif imaging,CaV13 FRET inh,NTR1 ag,SR-BI uptake up,SR-BI DiI inh,V-ATPase pH
COc1ccc(OC)c2c1sc(=NC(=O)C(C)C)n2C,x,-5.8,4.3,2.6,-2.6,0.5
O=C(Nc1nc2ccc(F)cc2s1)C1CCN(S(=O)(=O)c2cc([N+](=O)[O-])ccc2Cl)CC1,-14.8,-4.2,5.1,-76.6,76.6*,-0.4
O=C1c2ccncc2C(=O)N1CNc1ccc(Cl)cc1,9.0,-17.5,-0.9,24.9,-24.9,-5.3
O=C(Nc1ccc(N2CCN(Cc3ccccc3F)CC2)cc1)c1ccc([N+](=O)[O-])o1,7.3,-6.2,42.3*,-19.9,19.9,1.4
CC1CCN(Cc2c(C(=O)N/N=C/c3cc(Br)ccc3O)nnn2-c2nonc2N)CC1,52.5*,-4.0,0.9,-102.6,102.7*,4.2
COC(=O)c1sc2nc(CN3CCN(c4cccc(C(F)(F)F)c4)CC3)[nH]c(=O)c2c1C,-3.2,-18.5,-0.5,-8.1,8.1,1.4
CC(C)COc1ccc(CNC(=S)Nc2ccccc2)cc1Cl,-3.2,-13.4,23.1,27.6,-27.6,-1.6
COc1cc(Cl)c(NC2=CC(=O)C(=O)c3ccccc32)c(OC)c1,5.2,-6.1,-3.0,-90.4,90.4*,-0.4
O=S(=O)(Nc1nc2ccccc2nc1NCc1ccco1)c1ccc(Cl)cc1,62.0*,x,1.3,9.2,-9.2,-3.2
CC(C)C[C@H](NC(=O)c1cccs1)C(=O)N1CCC[C@H]1C(=O)NCc1ccccc1,x,-7.9,x,x,x,x
COc1ccc([C@H]2CC(=O)C=C(c3cccc4c3Oc3ccccc3S4)C2)cc1OC,-12.4,-5.6,3.1,-80.2,80.2*,1.3
COc1cc(-c2noc(C)c2C(=O)NCc2ccc3c(c2)OCO3)cc(OC)c1OC,2.3,-9.8,-0.6,6.9,-6.9,3.8
Cc1ccc(S(=O)(=O)N2CCCC2)cc1C(=O)NCCOc1ccccc1,-1.8,-2.1,-2.4,-10.0,10.0,2.3
Cc1ccc(Cn2c(=O)n(-c3ccccc3)c(=O)c3ccc(C(=O)NCc4ccco4)cc32)cc1,0.0,-4.5,-1.5,8.1,-8.1,4.5
COC(=O)c1cc(NC(=O)c2cccnc2)cc(C(=O)OC)c1,-7.4,-4.7,-0.8,-13.7,13.7,-2.1
COc1cc(/C=C/C(=O)OCC(=O)N2CCN(S(=O)(=O)c3ccc(C)cc3C)CC2)ccc1OC(F)F,14.0,-6.3,x,-78.1,78.1*,3.1
O=C(COC(=O)c1ccc(Cl)c(S(=O)(=O)NCc2ccccc2)c1)NC1CC1,77.1*,-1.4,-0.2,-9.0,9.0,0.2
Cc1ccccc1C(=O)Nc1nnc(-c2ccncc2)o1,-11.2,-2.0,-0.6,4.0,-4.0,-2.3
CCCc1[nH]n(-c2ccc([N+](=O)[O-])cc2)c(=O)c1C=NCCc1c[nH]c2ccccc12,x,-2.7,14.8,-79.3,79.3*,0.5
O=C(c1cc(-c2cccnc2)nc2ccc(Br)cc12)N1CCN(c2ncccn2)CC1,2.3,-5.0,5.3,-8.9,8.9,-2.8
NC(=O)CSc1nc2ccc([N+](=O)[O-])cc2[nH]1,-5.9,3.5,1.8,-5.8,5.8,-3.4
CCn1c(=NC(=O)c2cccc(N3C(=O)CCC3=O)c2)sc2c(OC)ccc(OC)c21,15.4,-6.3,1.5,-90.7,90.7*,2.2
CC/C(=N/NC(=O)c1ccc2c(c1)OCO2)c1ccccc1O,u,-5.5,0.0,-99.7,99.7*,1.9
NC(=O)c1nsc(C(=O)N(c2cccc(F)c2)C(C(=O)NC2CCCC2)c2ccc(O)cc2)c1N (stereo not given),90.9*,-2.9,3.8,-2.2,2.2,2.6
CN(Cc1ccccc1)C(=O)c1cccc(NC(=O)Cc2ccc(NC(=O)C3CCCN(C(=O)C4CCCCC4)C3)cc2)c1 (stereo not given),-6.4,-9.6,x,-74.8,74.8*,1.4
SMILES,Vif imaging,CaV13 FRET inh,NTR1 ag,SR-BI uptake up,SR-BI DiI inh,V-ATPase pH
N#C/C=C/C(=C\Nc1ccc(Cl)cc1)S(=O)(=O)c1ccccc1,x,-45.7,0.1,-85.1,85.1*,-1.0
Nc1c(-c2ccc(Cl)cc2)cnn1-c1cccc(C(F)(F)F)c1,-16.2,-6.5,0.3,-76.8,76.8*,-1.0
COc1cccc(-c2noc(CCC(=O)Nc3cccnc3)n2)c1,1.9,-4.7,-1.0,x,x,0.0
O=C(N[C@@H](Cc1cccnc1)C(=O)N1CCC[C@H]1C(=O)NCCc1ccccc1Cl)c1cccs1,x,-2.2,x,x,x,x
O=C(Cn1c(=O)oc2cc(S(=O)(=O)N3CCCCC3)ccc21)N1CCc2ccccc21,52.8*,-5.2,5.5,1.0,-1.0,-4.2
CC(=O)C1=C(O)C=C(c2ccco2)CC1c1ccco1 (stereo not given),-8.5,-4.8,-1.4,0.4,-0.4,-2.6
Oc1ccc(-c2nccs2)cc1,20.8,-5.2,x,73.3*,-73.3,3.8
O=[N+]([O-])c1ccccc1OCc1nc(-c2cccs2)no1,-3.2,-2.4,5.1,-8.9,8.9,2.9
CCc1ccccc1NC(=O)Nc1ccsc1C(=O)OC,-10.1,-5.8,-0.1,-21.1,21.1,-2.7
COc1ccc(/C=C/C(=O)Nc2c(C(=O)O)[nH]c3ccccc23)cc1OC,9.1,-5.8,-0.6,-2.7,2.7,2.0
O=C(CCNC(=O)c1ccc(Cl)cc1)NCc1ccco1,-4.5,-5.8,-1.2,3.7,-3.7,2.5
O=C(Nc1ccc([N+](=O)[O-])cc1)Nc1nc(-c2ccc(Cl)s2)cs1,-25.4,-2.2,x,-84.0,84.0*,0.3
Cc1ccc(Nc2nnc(SCn3nnc4ccccc4c3=O)s2)cc1,-4.3,x,3.8,14.3,-14.3,-1.3
Cc1[nH]c2c(ccc3cccnc32)c1C,-3.7,-5.9,3.2,-9.0,9.0,-4.7
Cc1ccc(-c2csc(=Nc3cccnc3)n2CCCN2CCCC2=O)cc1C,6.4,-5.4,-0.8,74.3*,-74.3,4.1
C[C@@H](c1ccccc1)N1C[C@H](COCc2ccccc2)Oc2cc(N3CC[C@@H](O)C3)ccc2S1(=O)=O,x,-9.4,x,x,x,x
CC1CCN(C(=O)COc2cccc3c2CCN(Cc2ccccc2)C3=O)CC1,2.2,91.4*,1.3,-18.7,18.7,-3.3
Cn1nnnc1Sc1ccc([N+](=O)[O-])cc1Cl,5.2,-6.7,2.3,13.0,-13.0,-2.8
O=C(NCc1nnnn1-c1ccc(Cl)cc1)C1CC(=O)N(c2ccc(F)cc2)C1 (stereo not given),5.2,36.2*,x,x,x,-2.0
Brc1cc2c(cc1C1Nc3ccccc3C3C=CCC31)OCO2 (stereo not given),6.2,-5.0,4.9,-54.6,54.6,-0.1
O=C1C(Cl)=C(NCCc2ccccc2)C(=O)c2ccccc21,35.4,-10.1,x,-18.3,18.3,11.9*
CCOc1ccccc1NC(=O)/C=C/c1ccccc1[N+](=O)[O-],-3.5,-5.3,-0.5,-82.1,82.1*,-5.0
O=C(NCc1ccccc1C(F)(F)F)c1cccc2c1C(=O)c1ccc(N3CCCCC3)cc1S2(=O)=O,+,-33.5,12.4,7.4,-7.4,-1.2
